{"data": "Measured values of several laboratories", "target": "Serine/threonine-protein kinase WNK1 (WNK1, Homo sapiens, UniProt Q9H4A3)"}
{"Compound": "O=C(Nc1cnn(-c2csc(C(=O)NC3COC3)c2)c1)Nc1c(F)cccc1Cl", "assay": "enzyme activity, inhibitor", "conditions": "5 µM", "endpoint": "remaining activity", "result": "93.3%"}
{"Compound": "Cc1ccc(C(=O)NCc2ccsc2)cc1C#Cc1cn(C(C)C)c2ncnc(N)c12", "assay": "enzyme activity, inhibitor", "conditions": "1 µM", "endpoint": "activity vs control", "result": "92%"}
{"Compound": "CS(=O)(=O)Nc1cccc(-c2csc(NC(=O)CSc3nc4nccnc4c(=O)n3CCc3ccccc3)n2)c1", "assay": "enzyme activity, inhibitor", "conditions": "10 µM", "endpoint": "inhibition", "result": "-3%"}
{"Compound": "Cn1cncc1C1=CN(c2ncnc3[nH]cnc23)CCS1", "assay": "enzyme activity, inhibitor, radiometric", "conditions": "2 µM", "endpoint": "inhibition", "result": "10.7%"}
{"Compound": "CC(C)(O)[C@H]1CC[C@H](Nc2ccc3ncc(-c4cccc(C(F)(F)F)c4)n3n2)CC1", "assay": "enzyme activity, inhibitor", "conditions": "1 µM", "endpoint": "remaining activity", "result": "92.6%"}
{"Compound": "CN([C@@H]1CCc2c(CC(=O)O)c3cc(S(C)(=O)=O)ccc3n2C1)S(=O)(=O)c1ccc(F)cc1", "assay": "cell-free assay, competition with immobilised ligand", "conditions": "1 µM", "endpoint": "remaining binding", "result": "95%"}
{"Compound": "FC(F)(F)Oc1cccc(-c2cnc3ccc(-c4ccncc4)nn23)c1", "assay": "enzyme activity, inhibitor, radiometric", "conditions": "5 µM", "endpoint": "activity vs control", "result": "99%"}
{"Compound": "COc1ccc2cc(OCC3(C(=O)O)CN(C(=O)c4ccc(F)cc4)C3)ccc2c1", "assay": "cell-free assay, competition with immobilised ligand", "conditions": "1 µM", "endpoint": "remaining binding", "result": "84%"}
{"Compound": "Nc1ncnc2occ(-c3ccc(NC(=O)Nc4cc(C(F)(F)F)ccc4F)cc3)c12", "assay": "cell-free assay, inhibitor", "conditions": "20 µM", "endpoint": "remaining signal", "result": "87%"}
{"Compound": "CN(c1ccnc(CNc2nc(Nc3ccc4c(c3)CC(=O)N4)ncc2C(F)(F)F)n1)S(C)(=O)=O", "assay": "cell-free assay, competition with immobilised ligand", "conditions": "1 µM", "endpoint": "remaining binding", "result": "87%"}
{"Compound": "CN1CC(Oc2cnc(C#N)cc2-c2ccn3nc(NC(=O)C4CC4)cc3c2)C1", "assay": "enzyme activity, inhibitor", "conditions": "1 µM", "endpoint": "inhibition", "result": "17%"}
{"Compound": "C[C@@H]1CCN(c2nccc(-c3cnn4ncccc34)n2)C1", "assay": "binding", "conditions": "1 µM", "endpoint": "remaining binding", "result": "92%"}
{"Compound": "N#Cc1ccc(Nc2ccc3[nH]c(=O)[nH]c3c2)c(Cl)c1", "assay": "cell-free assay, competition with immobilised ligand", "conditions": "1 µM", "endpoint": "remaining binding", "result": "100%"}
{"Compound": "COc1cc(Nc2cnc(C#N)c(O[C@H](C)CN(C)C)n2)ncc1-c1cnn(C)c1", "assay": "enzyme activity, inhibitor, radiometric", "conditions": "1 µM", "endpoint": "remaining activity", "result": "95%"}
{"Compound": "CC(C)(C)c1nc(-c2cccc(NS(=O)(=O)c3c(F)cccc3F)c2F)c(-c2ccnc(N)n2)s1", "assay": "enzyme activity, inhibitor, radiometric", "conditions": "1 µM", "endpoint": "remaining activity", "result": "98%"}
